According to ChEMBL document CHEMBL1126625, “7-Azetidinylquinolones as antibacterial agents. Synthesis and structure-activity relationships” (J Med Chem, 1993):
In brackets after ≈: the same amount, converted by molar mass.

Experiments:
[1] = test system: Mus musculus; assay: Blood level after oral administration in mice (50 mg/kg) was determined (area under the concentration-time curve recorded at 0.5, 1, 2, and 4 hour after dosing); assay type: ADME, organism-based; set-up: dose 50 mg/kg, time < 4 hr, route oral; conditions: in vivo
Method in brief: (§1)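 Single oral dose of 50 mg/kg to mice. Blood taken from groups of six mice at 0.5, 1, 2 and 4 h after dosing. Serum levels measured by disk agar diffusion bioassay with Bacillus subtilis ATCC 6633 on Seed Agar, plates incubated 18 h at 37 °C, giving total activity in serum. AUC 0-4 h expressed as μg/mL […].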

[2] = test system: Bacillus cereus; assay: Minimum inhibitory concentration (MIC) preventing growth of Bacillus cereus; assay type: functional
[3] = test system: Bacillus subtilis; assay: Minimum inhibitory concentration (MIC) preventing growth of Bacillus subtilis; assay type: functional
[4] = test system: Escherichia coli; assay: Minimum inhibitory concentration (MIC)preventing growth of Escherichia coli; assay type: functional
[5] = test system: Klebsiella pneumoniae; assay: Minimum inhibitory concentration (MIC)preventing growth of Klebsiella pneumoniae; assay type: functional
[6] = test system: Morganella morganii; assay: Minimum inhibitory concentration (MIC) preventing growth of Morganella morganii; assay type: functional
[7] = test system: Proteus vulgaris; assay: Minimum inhibitory concentration (MIC) preventing growth of Proteus vulgaris; assay type: functional
[8] = test system: Staphylococcus epidermidis; assay: Minimum inhibitory concentration (MIC) preventing growth of Staphylococcus epidermidis; assay type: functional
[9] = test system: Staphylococcus aureus; assay: Minimum inhibitory concentration (MIC) preventing growth of […]; assay type: functional
[10] = test system: Enterococcus faecalis; assay: Minimum inhibitory concentration (MIC) preventing growth of Streptococcus faecalis ATCC 10541; assay type: functional
[11] = test system: Enterobacter cloacae; assay: Minimum inhibitory concentration (MIC)preventing growth of Enterobacter cloacae; assay type: functional
[12] = test system: Pseudomonas aeruginosa; assay: Minimum inhibitory concentration (MIC)preventing growth of Pseudomonas aeruginosa; assay type: functional
[13] = test system: Escherichia coli; assay: Efficacy on systemic infections after oral administration in mice was determined against Escherichia coli HM-42; assay type: functional
Method in brief: (§2)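 Mouse protection test using 4 groups of 10 mice. Mice were infected intraperitoneally with a bacterial suspension slightly above LD100. A single oral dose was given immediately after infection, with four doses, one per group, chosen from in vitro activity. Survival was scored after one week, and ED50 (total mg/kg protecting 50% of mice) was interpolated from group survival rates.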

[14] = test system: Pseudomonas aeruginosa; assay: Efficacy on systemic infections after oral administration in mice was determined against Pseudomonas aeruginosa HS-116; assay type: functional; method in brief: as §2
[15] = test system: Staphylococcus aureus; assay: Efficacy on systemic infections after oral administration in mice was determined against […] HS-93; assay type: functional; method in brief: as §2
[16] = test system: Mus musculus; assay: Blood level after oral administration in mice (50 mg/kg) was determined by bioassay procedure and represent total activity present in the serum; assay type: ADME, organism-based; conditions: in vivo; method in brief: as §1

| SMILES | AUC [1] [ng·h/mL] | MIC [2] [µg/mL] | MIC [3] [µg/mL] | MIC [4] [µg/mL] | MIC [5] [µg/mL] | MIC [6] [µg/mL] | MIC [7] [µg/mL] | MIC [8] [µg/mL] | MIC [9] [µg/mL] | MIC [10] [µg/mL] | MIC [11] [µg/mL] | MIC [12] [µg/mL] | AUC [16] [ng·h/mL] | ED50 [13] [mg/kg] | ED50 [14] [mg/kg] | ED50 [15] [mg/kg] |
| --- | --- | --- | --- | --- | --- | --- | --- | --- | --- | --- | --- | --- | --- | --- | --- | --- |
| CNC1CN(c2c(F)cc3c(=O)c(C(=O)O)cn(C4CC4)c3c2F)C1 | 32700 | 0.25 (≈ 0.716 µM) | 0.06 (≈ 0.172 µM) | 0.03 (≈ 0.0859 µM) | 0.03 (≈ 0.0859 µM) | 0.06 (≈ 0.172 µM) | 0.5 (≈ 1.43 µM) | 0.12 (≈ 0.344 µM) | 0.25 (≈ 0.716 µM) | 1 (≈ 2.86 µM) | 0.03 (≈ 0.0859 µM) | 0.5 (≈ 1.43 µM) |  | 1.5 | 28.5 | 10.6 |
| CN(C)C1CN(c2c(F)cc3c(=O)c(C(=O)O)cn(C4CC4)c3c2F)C1 | 38200 | 0.25 (≈ 0.688 µM) | 0.015 (≈ 0.0413 µM) | 0.06 (≈ 0.165 µM) | 0.06 (≈ 0.165 µM) | 0.12 (≈ 0.33 µM) | 0.25 (≈ 0.688 µM) | 0.25 (≈ 0.688 µM) | 0.25 (≈ 0.688 µM) | 1 (≈ 2.75 µM) | 0.06 (≈ 0.165 µM) | 2 (≈ 5.5 µM) |  | 1.7 | 90.8 | 19.8 |
| CCNC1CN(c2c(F)cc3c(=O)c(C(=O)O)cn(C4CC4)c3c2F)C1 | 38200 | 0.25 (≈ 0.688 µM) | 0.06 (≈ 0.165 µM) | 0.06 (≈ 0.165 µM) | 0.06 (≈ 0.165 µM) | 0.06 (≈ 0.165 µM) | 0.25 (≈ 0.688 µM) | 0.25 (≈ 0.688 µM) | 0.25 (≈ 0.688 µM) | 1 (≈ 2.75 µM) | 0.06 (≈ 0.165 µM) | 2 (≈ 5.5 µM) |  | 1.1 | 89 | 16.6 |
| NC1CN(c2c(F)cc3c(=O)c(C(=O)O)cn(C4CC4)c3c2F)C1 | 23000 | 0.12 (≈ 0.358 µM) | 0.03 (≈ 0.0895 µM) | 0.03 (≈ 0.0895 µM) | 0.03 (≈ 0.0895 µM) | 0.03 (≈ 0.0895 µM) | 0.12 (≈ 0.358 µM) | 0.12 (≈ 0.358 µM) | 0.12 (≈ 0.358 µM) | 0.25 (≈ 0.746 µM) | 0.06 (≈ 0.179 µM) | 0.5 (≈ 1.49 µM) |  | 2.4 | 141 | 16.2 |
| NCC1CN(c2c(F)cc3c(=O)c(C(=O)O)cn(C4CC4)c3c2F)C1 | 1700 | 0.12 (≈ 0.344 µM) | 0.06 (≈ 0.172 µM) | 0.25 (≈ 0.716 µM) | 0.25 (≈ 0.716 µM) | 0.25 (≈ 0.716 µM) | 1 (≈ 2.86 µM) | 0.12 (≈ 0.344 µM) | 0.12 (≈ 0.344 µM) | 0.12 (≈ 0.344 µM) | 0.25 (≈ 0.716 µM) | 2 (≈ 5.73 µM) |  |  |  |  |
| CCNCC1CN(c2c(F)cc3c(=O)c(C(=O)O)cn(C4CC4)c3c2F)C1 |  | 0.5 (≈ 1.32 µM) | 0.06 (≈ 0.159 µM) | 0.25 (≈ 0.662 µM) | 0.06 (≈ 0.159 µM) | 0.25 (≈ 0.662 µM) | 1 (≈ 2.65 µM) | 0.25 (≈ 0.662 µM) | 0.5 (≈ 1.32 µM) | 0.5 (≈ 1.32 µM) | 0.25 (≈ 0.662 µM) | 4 (≈ 10.6 µM) | 14100 |  |  |  |

Further lines, with some results ahead:

| AUC [1] [ng·h/mL] | MIC [2] [µg/mL] | MIC [3] [µg/mL] | MIC [4] [µg/mL] | MIC [5] [µg/mL] | MIC [6] [µg/mL] | MIC [7] [µg/mL] | MIC [8] [µg/mL] | MIC [9] [µg/mL] | MIC [10] [µg/mL] | MIC [11] [µg/mL] | MIC [12] [µg/mL] | AUC [16] [ng·h/mL] | SMILES | ED50 [13] [mg/kg] | ED50 [14] [mg/kg] | ED50 [15] [mg/kg] |
| --- | --- | --- | --- | --- | --- | --- | --- | --- | --- | --- | --- | --- | --- | --- | --- | --- |
| 18100 | 0.25 (≈ 0.724 µM) | 0.06 (≈ 0.174 µM) | 0.06 (≈ 0.174 µM) | 0.06 (≈ 0.174 µM) | 0.5 (≈ 1.45 µM) | 0.25 (≈ 0.724 µM) | 0.25 (≈ 0.724 µM) | 0.25 (≈ 0.724 µM) | 2 (≈ 5.79 µM) | 0.06 (≈ 0.174 µM) | 2 (≈ 5.79 µM) |  | CCNC1CN(c2cc3c(cc2F)c(=O)c(C(=O)O)cn3C2CC2)C1 |  |  |  |
| 4200 | 0.12 (≈ 0.362 µM) | 0.03 (≈ 0.0905 µM) | 0.03 (≈ 0.0905 µM) | 0.03 (≈ 0.0905 µM) | 0.03 (≈ 0.0905 µM) | 0.25 (≈ 0.754 µM) | 0.12 (≈ 0.362 µM) | 0.25 (≈ 0.754 µM) | 1 (≈ 3.02 µM) | 0.03 (≈ 0.0905 µM) | 0.5 (≈ 1.51 µM) |  | CNC1CN(c2cc3c(cc2F)c(=O)c(C(=O)O)cn3C2CC2)C1 | 3.8 | 145 | 36.3 |
| 0 | 0.25 (≈ 0.754 µM) | 0.12 (≈ 0.362 µM) | 0.12 (≈ 0.362 µM) | 0.12 (≈ 0.362 µM) | 0.12 (≈ 0.362 µM) | 1 (≈ 3.02 µM) | 0.25 (≈ 0.754 µM) | 0.5 (≈ 1.51 µM) | 0.5 (≈ 1.51 µM) | 0.25 (≈ 0.754 µM) | 1 (≈ 3.02 µM) |  | NCC1CN(c2cc3c(cc2F)c(=O)c(C(=O)O)cn3C2CC2)C1 |  |  |  |
| 0 | 0.5 (≈ 1.39 µM) | 0.06 (≈ 0.167 µM) | 0.25 (≈ 0.696 µM) | 0.06 (≈ 0.167 µM) | 0.5 (≈ 1.39 µM) | 1 (≈ 2.78 µM) | 1 (≈ 2.78 µM) | 0.5 (≈ 1.39 µM) | 4 (≈ 11.1 µM) | 0.12 (≈ 0.334 µM) | 4 (≈ 11.1 µM) |  | CCNCC1CN(c2cc3c(cc2F)c(=O)c(C(=O)O)cn3C2CC2)C1 |  |  |  |
| 8400 | 0.25 (≈ 0.724 µM) | 0.06 (≈ 0.174 µM) | 0.06 (≈ 0.174 µM) | 0.06 (≈ 0.174 µM) | 0.06 (≈ 0.174 µM) | 0.25 (≈ 0.724 µM) | 0.25 (≈ 0.724 µM) | 0.25 (≈ 0.724 µM) | 1 (≈ 2.9 µM) | 0.12 (≈ 0.347 µM) | 2 (≈ 5.79 µM) |  | CNC1(C)CN(c2cc3c(cc2F)c(=O)c(C(=O)O)cn3C2CC2)C1 | 1.9 | 69.8 | 16.5 |
